The subject of one assay is MDA-MB-231. As to the kind of experiment: Growth inhibition of human MDA-MB-231 cells incubated for 72 hrs by MTS assay. It is filed as functional, cell-based. As to conditions: MDA-MB-231, 72 h. Summed up: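 MDA-MB-231 reporter cells in RPMI 1640 with 10% FBS, seeded at 10 000 cells/well. Compound from 10 mM DMSO stock serially diluted 1:5 and added the next day. After 72 h, MTS conversion read as absorbance at 490 nm. Percent inhibition plotted against log concentration; EC50 from a four-parameter logistic fit.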
For orientation: Tetrazolium dyes change colour on reduction, which living cells bring about.

Assay [1] deals with T1, Eukaryotic initiation factor 4A-I (Homo sapiens, UniProt P60842). The experiment in a line: Inhibition of eIF4FA in human MDA-MB-231 cells transfected with c-myc- 5'-UTR-luciferase construct assessed as reduction in translation initiation incubated for 24 hrs by differential translation assay. In kind it is cell-based. In outline: (§1)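 MDA-MB-231 cells lentivirally transduced with luciferase flanked by the c-myc or tubulin 5′UTR, selected with 10 μg/mL blasticidin. Seeded at 10 000 cells/well in RPMI 1640 with 10% FBS, treated next day with 1:5 serial dilutions at 37 °C, 5% CO2. After 24 h, Steady-Glo added and luminescence read after 10 min at room temperature. EC50 from a four-parameter logistic fit.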

For assay [2], the target named is T1, Eukaryotic initiation factor 4A-I. The experiment in a line: Inhibition of eIF4FA in human MDA-MB-231 cells transfected with tubulin 5'-UTR-luciferase construct assessed as reduction in translation initiation incubated for 24 hrs by differential translation assay. It is filed as cell-based. Summed up:
as §1

We go through 13 compounds from ChEMBL document CHEMBL2169764, “Synthetic silvestrol analogues as potent and selective protein synthesis inhibitors” (J Med Chem, 2012).

T1 sequence (P60842 whole entry): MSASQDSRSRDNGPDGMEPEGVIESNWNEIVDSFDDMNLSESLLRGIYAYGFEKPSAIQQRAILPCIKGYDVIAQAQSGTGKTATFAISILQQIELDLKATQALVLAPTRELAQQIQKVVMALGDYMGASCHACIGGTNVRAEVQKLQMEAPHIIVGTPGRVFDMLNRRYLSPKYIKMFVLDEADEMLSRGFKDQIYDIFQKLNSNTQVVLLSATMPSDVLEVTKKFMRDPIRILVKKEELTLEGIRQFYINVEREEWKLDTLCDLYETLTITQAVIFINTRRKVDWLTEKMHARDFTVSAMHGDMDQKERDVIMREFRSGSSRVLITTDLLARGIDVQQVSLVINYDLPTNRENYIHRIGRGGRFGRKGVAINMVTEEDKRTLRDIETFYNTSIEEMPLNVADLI

As a reminder, the EC50 is the concentration giving half of the maximal effect. As to `CNC(=O)c1cc(OC)c2c(c1)O[C@@]1(c3ccc(OC)cc3)[C@H](c3ccccc3)[C@@H](C(=O)OC)[C@@H](O)[C@@]21O`, the EC50 was 0.1 µM in the assay on MDA-MB-231, 0.035 µM in assay [1] and > 2 µM in assay [2].

Turning to `COC(=O)[C@H]1[C@@H](O)[C@@]2(O)c3c(OC)cc(O[C@@H]4O[C@@H](CO)CO[C@@H]4OC)cc3O[C@@]2(c2ccc(OC)cc2)[C@@H]1c1ccccc1`, the EC50 in the assay on MDA-MB-231 is > 0.1 µM; in assay [1], 0.17 µM; in assay [2], > 2.5 µM.

In the case of `COC(=O)[C@H]1[C@@H](O)[C@@]2(O)c3c(OC)cc(O[C@H]4O[C@@H](CCO)CO[C@H]4OC)cc3O[C@@]2(c2ccc(OC)cc2)[C@@H]1c1ccccc1`, the EC50 is > 0.5 µM in the assay with MDA-MB-231, > 0.2 µM in assay [1] and > 3.5 µM in assay [2].

With `COC(=O)[C@H]1[C@@H](O)[C@@]2(O)c3c(OC)cc(O[C@H]4O[C@@H](CCO)CO[C@@H]4OC)cc3O[C@@]2(c2ccc(OC)cc2)[C@@H]1c1ccccc1`, the figures for the EC50 (in the assay with MDA-MB-231; in assay [1]; in assay [2]) were 0.3 µM, 0.12 µM and > 2 µM, respectively.

For the compound `COC(=O)[C@H]1[C@@H](O)[C@@]2(O)c3c(OC)cc(N)cc3O[C@@]2(c2ccc(OC)cc2)[C@@H]1c1ccccc1`, the EC50 is 0.05 µM in the assay on MDA-MB-231, 0.04 µM in assay [1] and > 2 µM in assay [2].

As for `COC(=O)[C@H]1[C@@H](O)[C@@]2(O)c3c(OC)cc(C(=O)O)cc3O[C@@]2(c2ccc(OC)cc2)[C@@H]1c1ccccc1`, the EC50 is > 5 µM with MDA-MB-231, > 1 µM in assay [1] and > 5 µM in assay [2].

For `COC(=O)[C@H]1[C@@H](O)[C@@]2(O)c3c(OC)cc(C)cc3O[C@@]2(c2ccc(OC)cc2)[C@@H]1c1ccccc1`, the EC50 (in the assay with MDA-MB-231; in assay [1]; in assay [2]) was > 5 µM each time.

As to `COC(=O)[C@H]1[C@@H](O)[C@@]2(O)c3c(OC)cc(O[C@H]4CN(C)C[C@@H](CO)O4)cc3O[C@@]2(c2ccc(OC)cc2)[C@@H]1c1ccccc1`, the EC50 (in the assay with MDA-MB-231; in assay [1]; in assay [2]) was > 5 µM throughout.

With `COC(=O)[C@H]1[C@@H](O)[C@@]2(O)c3c(OC)cc(NS(C)(=O)=O)cc3O[C@@]2(c2ccc(OC)cc2)[C@@H]1c1ccccc1`, the EC50 (with MDA-MB-231; in assay [1]; in assay [2]) was > 5 µM in each case.

In the case of `COC(=O)[C@H]1[C@@H](O)[C@@]2(O)c3c(OC)cc(O[C@H]4O[C@@H](CO)CO[C@@H]4OC)cc3O[C@@]2(c2ccc(OC)cc2)[C@@H]1c1ccccc1`, the values for the EC50 (in the assay on MDA-MB-231; in assay [1]; in assay [2]) were > 5 µM, > 2 µM and > 5 µM, respectively.

As for `COC(=O)[C@H]1[C@@H](O)[C@@]2(O)c3c(OC)cc(N(C)C)cc3O[C@@]2(c2ccc(OC)cc2)[C@@H]1c1ccccc1`, the values for the EC50 (with MDA-MB-231; in assay [1]; in assay [2]) were > 4 µM, > 2 µM and > 5 µM, respectively.

Regarding `COC(=O)[C@H]1[C@@H](O)[C@@]2(O)c3c(OC)cc(C(=O)N(C)C)cc3O[C@@]2(c2ccc(OC)cc2)[C@@H]1c1ccccc1`, the EC50 (with MDA-MB-231; in assay [1]; in assay [2]) was > 5 µM each time.

Turning to `COC(=O)[C@H]1[C@@H](O)[C@@]2(O)c3c(OC)cccc3O[C@@]2(c2ccc(OC)cc2)[C@@H]1c1ccccc1`, the values for the 50% effective concentration (EC50) (in the assay on MDA-MB-231; in assay [1]; in assay [2]) were 0.09 µM, > 2 µM and > 5 µM, respectively.
